# TRPC4 potent: allosterically enhances the mouse TRPC4 cation channel; HEK293 TRPC4beta/mu-opioid, DAMGO EC20, Fluo-4 Ca2+ flux; stronger effect = higher value; Q9QUQ5; actives 0.42% (n = 310,000); B-score at 10 µM;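 active = B-score of calcium response area above 5 SD of library B-scores, with initial fluorescence ratio within 5 SD of library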;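 note: B-score of integrated fluorescence ratio over time as area under calcium response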
# TRPC4 act: opens the mouse TRPC4 cation channel | Q9QUQ5 | HEK293 TRPC4beta/mu-opioid, Fluo4 calcium fluorescence; stronger effect = higher value | B-score at 10 µM | actives 0.49% (n = 310,000);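 active = B-score above 5 SD of library B-scores, and initial fluorescence ratio not above library mean plus 5 SD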;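 note: positive B-score marks a calcium rise read as TRPC4 activation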
#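 Test system: HEK293 cells stably co-expressing mouse TRPC4beta and mu-opioid receptor | Schedule: Fluo4 dye loading 45 min at room temperature, 110 s recording | Measured by: Kinetic Fluo4 calcium fluorescence, 5 s baseline at 1 Hz | Evaluation: B score of integrated ratio | Controls: Buffer (low) and maximal DAMGO (high)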
# TRPC6 inh: mouse TRPC6 channel inhibition | B-score at 10 µM | Q61143 | HEK293-TRPC6, membrane potential dye, ACh-evoked depolarization; stronger effect = lower value | actives 1.1% (n = 310,000);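 active = B-score under library mean minus 3 SD, initial fluorescence not abnormally high, positive integrated signal ratio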;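 note: B-score derived from integrated fluorescence ratio over the kinetic read; more negative B-score means stronger inhibition of depolarization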
# Target sequence (Q61143 whole entry, looked up): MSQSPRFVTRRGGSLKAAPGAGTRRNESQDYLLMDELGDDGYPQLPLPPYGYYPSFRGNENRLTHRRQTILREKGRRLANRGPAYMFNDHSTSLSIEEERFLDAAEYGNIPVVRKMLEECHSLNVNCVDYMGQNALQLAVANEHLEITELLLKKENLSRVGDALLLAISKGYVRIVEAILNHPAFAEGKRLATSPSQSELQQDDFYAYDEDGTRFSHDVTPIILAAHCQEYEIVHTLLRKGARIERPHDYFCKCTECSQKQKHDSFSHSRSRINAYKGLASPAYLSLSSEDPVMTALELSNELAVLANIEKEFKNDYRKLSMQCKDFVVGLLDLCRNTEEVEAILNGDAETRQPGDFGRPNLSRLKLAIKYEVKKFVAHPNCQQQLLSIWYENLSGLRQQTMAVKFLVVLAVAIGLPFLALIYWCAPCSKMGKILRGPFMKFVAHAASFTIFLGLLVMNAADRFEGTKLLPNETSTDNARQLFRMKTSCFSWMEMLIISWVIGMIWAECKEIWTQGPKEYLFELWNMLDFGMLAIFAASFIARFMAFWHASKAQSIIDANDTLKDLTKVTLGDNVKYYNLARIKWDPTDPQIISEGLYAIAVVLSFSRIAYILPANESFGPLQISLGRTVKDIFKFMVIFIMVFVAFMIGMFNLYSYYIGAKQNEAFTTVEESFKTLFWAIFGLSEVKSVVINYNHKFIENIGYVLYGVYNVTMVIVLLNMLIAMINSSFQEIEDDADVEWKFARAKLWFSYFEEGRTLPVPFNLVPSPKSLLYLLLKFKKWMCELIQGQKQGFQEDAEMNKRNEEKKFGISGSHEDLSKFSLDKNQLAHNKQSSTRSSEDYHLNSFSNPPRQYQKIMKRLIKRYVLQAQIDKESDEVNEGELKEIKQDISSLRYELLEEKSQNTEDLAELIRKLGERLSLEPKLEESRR
# TRPC6 act: mouse TRPC6 channel activation; B-score at 10 µM; HEK293-TRPC6 membrane potential dye fluorescence; stronger effect = higher value; actives 0.13% (n = 310,000); Q61143;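 active = B-score of the integrated fluorescence ratio above library mean plus 3 SD, and starting fluorescence ratio within library mean plus 5 SD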;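 note: higher score means more depolarization so channel activation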
# TRPC4 block: inhibitors of mouse TRPC4 channel; AID 2247; B-score at 10 µM; HEK293 TRPC4beta/mu-opioid, DAMGO-evoked Fluo4 calcium flux; stronger effect = lower value; Q9QUQ5; actives 0.39% (n = 300,000);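 active = B-score over 3 SD under the library average, no early fluorescence shift, positive overall ratio signal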
#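 material = TRPC4beta/mu-opioid receptor HEK293 cell line | probe or stimulus = sequential submaximal and maximal DAMGO stimulation | compound dosing = one concentration per compound | measured by = Fluo4 Ca2+ flux fluorescence | evaluation = integrated fluorescence ratio relative to baseline, converted to per-well B score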
# * marks the source's active call; other numbers are inactive results; i = inactive. Most compounds without a hit are left out; they make up all but 2.3% or so of the library.
SMILES,TRPC4 potent,TRPC4 act,TRPC6 inh,TRPC6 act,TRPC4 block
Clc1ccc(OCCN2CCOCC2)cc1Cl,i,i,i,i,i
NCCCn1c(C(=O)c2cc(Cl)c(N)c(Cl)c2)c2ccccc2[n+]1[O-],i,178*,i,i,i
O=C(COC(=O)c1cc([N+](=O)[O-])ccc1NCCO)Nc1cccc(S(=O)(=O)N2CCCC2)c1,i,i,i,i,i
Cc1ccc(N2CCN(c3ccc(C)cc3)C2c2cccnc2)cc1,i,i,i,i,i
O=C(NCc1ccco1)c1cnn2c1NC(c1ccc(Br)cc1)CC2C(F)(F)F (stereo not given),13*,i,i,i,i
CC(C)(C)C(=O)Nc1ccc(S(=O)(=O)N2CCCC2)cc1,i,i,i,i,i
Cn1nc(-c2ccc(NCCO)c([N+](=O)[O-])c2)c2ccccc2c1=O,i,i,i,i,i
CC(C)(C)c1cc(C(=O)NCc2cc(F)cc3c2OCOC3)n(Cc2ccccc2)n1,13*,i,i,i,i
CNCCCOc1cc(C)cc(C)c1C,i,153*,i,i,i
Cc1cccn2c(=O)c3cc(S(=O)(=O)c4ccccc4)c(=N)n(Cc4ccco4)c3nc12,10*,i,i,i,i
Cc1ccccc1C1c2[nH]c3ccccc3c2C[C@H]2C(=O)N(C3CCN(Cc4ccccc4)CC3)CC(=O)N12 (stereo not given in full),i,48*,i,i,i
CN1CCN(Cc2nc3c([nH]2)c(=O)[nH]c(=O)n3C)CC1,i,72*,i,i,i
O=C(CN1CCCCC1)Nc1cc(Cl)ccc1Oc1ccccc1,i,i,i,i,i
CCCCn1cnc2c(c(-c3ccccc3)c(-c3ccccc3)n2Cc2ccco2)c1=N,i,i,-7.5*,i,i
O=C(NCCc1ccccn1)C(F)(F)C(F)(F)C(F)(F)C(F)(F)C(F)(F)C(F)F,i,128*,i,i,i
O=C(CCN1CCN(CCO)CC1)Nc1ccc(OCc2ccccc2)cc1,i,i,i,i,i
Cc1ccc(CNc2nc(C)c(C(=O)N(C)C)s2)cc1,i,i,i,i,i
OCCNc1nc2ccccc2n1CCN1CCCCC1,i,i,i,i,-6*
C=Cc1ccc(CSc2cc(C)nc3nc(C)nn23)cc1,i,i,i,i,i
O=C(O)c1cc(-c2ccc(/C=c3\sc4nc5ccc(Br)cc5n4c3=O)o2)ccc1Cl,i,i,i,40*,i
CCn1cc(C(=O)O)c(=O)c2cc(F)c(N3CCN(C)CC3)cc21,i,i,i,i,i
CC(C)(C)CC(C)(C)NCC(=O)Nc1c2c(nc3ccccc13)CCC2,i,i,i,i,i
CCCC1(c2ccccc2)NC(=O)N(CC(=O)c2[nH]c(C)c(C(=O)OCC)c2C)C1=O (stereo not given),15*,i,i,i,i
Cc1c(C(=O)NC(=S)Nc2ccccc2N2CCCC2)cccc1[N+](=O)[O-],13*,i,i,i,i
Cc1cccc(NC(=O)CCN2CCC(C)CC2)c1,i,i,i,i,i
CC1CN(CCOCCOc2ccccc2-c2ccccc2)CC(C)O1 (stereo not given),i,63*,i,i,i
C=CCNCCCCOc1cccc(Br)c1,13*,i,i,i,i
COc1ccc(CCNC(=O)c2nn(C)c3c2CS(=O)(=O)c2ccccc2-3)c(OC)c1,i,i,i,i,i
CCOc1ccc(NC(=O)C(CC(=O)O)Cc2ccccc2)cc1 (stereo not given),i,i,i,i,i
